Results published in ChEMBL document CHEMBL3751768, “Synthesis and anti-tuberculosis activity of glycitylamines” (2016).

tested on: Mycobacterium tuberculosis; assay: Antitubercular activity against […] after 7 days by alamar blue assay; assay type: functional; conditions: 168 h
How it was run: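 M. bovis BCG stock, thawed with sonication/ice cycles, diluted to 8 × 10⁴ bacteria per mL in Tween albumin broth (Dubos/OADC). Compounds prepared in PBS (up to 5% DMSO) at double strength, filter-sterilised, serially diluted; tested in triplicate from […] start.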

SMILES	MIC
C=C[C@H](OC)[C@H](CNC(c1ccccc1)c1ccccc1)OC	800 µM
OC[C@@H]1NCC[C@@H]1O	> 3500 µM
C=C[C@@H](O)CCN	> 3500 µM
C=C[C@@H](O)[C@H](O)CN(CCCC)CCCC	> 500 µg/mL
O=C1OC[C@H]2[C@@H](O)CCN12	> 3500 µM
C=C[C@@H](O)[C@H](O)CNC1CCCCCCCCCCC1	200 µM
C=C[C@@H](O)[C@H](O)CNC(c1ccccc1)c1ccccc1	1600 µM
C=C[C@H](O)[C@@H](O)CNCCCCCCCC	940 µM
OC[C@@H](O)[C@H](O)[C@H](O)CNC1CCCCC1	> 500 µg/mL
OC[C@@H](O)[C@H](O)[C@H](O)CNC12CC3CC(CC(C3)C1)C2	> 500 µg/mL
OC[C@H]1NC[C@H](O)[C@H]1O	> 3500 µM
C=C[C@@H](O)[C@@H](O)CNCc1ccccc1	> 500 µg/mL
NC1CCCCCCCCCCC1	680 µM
OC[C@@H]1NC[C@@H](O)[C@@H]1O	> 3500 µM
CCCCCCCCCCCCCCN [TETRADECYLAMINE]	140 µM
C[C@H](O)[C@@H](O)[C@@H](O)[C@H](O)CNC1CCCCCCC1	> 500 µg/mL
OC[C@@H]1NC[C@H](O)[C@@H]1O	> 3500 µM
O=C1OC[C@H]2[C@@H](O)[C@@H](O)CN12	> 3500 µM
C=C[C@H](O)[C@@H](O)CNCc1ccccc1	> 500 µg/mL
CCCCCCCCCCCCCCCCN [HEXADECYLAMINE]	130 µM
C=C[C@H](O)[C@@H](O)CNC(c1ccccc1)c1ccccc1	440 µM

SMILES	MIC
O=C1OC[C@H]2[C@@H](O)[C@H](O)CN12	> 3500 µM
C[C@H](O)[C@@H](O)[C@@H](O)[C@H](O)CNC1CCCCCCCCCCC1	680 µM
C=C[C@@H](O)[C@H](O)CNCCCCCCCCCCCCCCCC	21 µM
C[C@H](O)[C@@H](O)[C@@H](O)[C@H](O)CNC1CCCCC1	> 500 µg/mL
CC[C@@H](CO)NCCN[C@@H](CC)CO [ETHAMBUTOL]	39 µM
C=C[C@@H](O)[C@H](O)CNCCCCCCCC	680 µM
C=C[C@@H](O)[C@H](O)CNCc1ccccc1	> 500 µg/mL
C[C@H](O)[C@H](O)[C@@H](O)[C@@H](O)CNC1CCCCCCC1	> 500 µg/mL
OC[C@@H](O)[C@H](O)[C@H](O)CNC1CCCCCCCCCCC1	160 µM
OC[C@@H](O)[C@H](O)[C@H](O)CNC1CCCCCCC1	> 500 µg/mL
NC(c1ccccc1)c1ccccc1 [AMINODIPHENYLMETHANE]	1360 µM
C=C[C@@H](O)[C@H](O)CNCCCCCCCCCCCCCC	45 µM
C=C[C@@H](O)[C@H](O)CN(C)CCCCCCCCCCCCCCCC	22 µM
C=C[C@@H](O)[C@H](O)CN	> 3500 µM
C=C[C@@H](O)[C@@H](O)CNCCCCCCCC	940 µM
C=C[C@@H](O)[C@H](O)CNC12CC3CC(CC(C3)C1)C2	> 500 µg/mL
C=C[C@H](O)[C@@H](O)CN	> 3500 µM
C=C[C@@H](O)[C@H](O)CNC[C@@H](O)[C@H](O)C=C	2000 µM
C=C[C@@H](O)[C@@H](O)CNC(c1ccccc1)c1ccccc1	1600 µM
C=C[C@@H](O)[C@@H](O)CN	> 3500 µM
O=C1OC[C@@H]2[C@H](O)[C@@H](O)CN12	> 3500 µM
